High-throughput results (PubChem BioAssay)
Sampled rows, rich in hits. Any-hit rate of the full collection: about 2.4%.
HTRA1 inhibitor = HTRA1 serine protease inhibitors, primary screen, biochemical, fluorescence polarization, HTS; Q92743; inhibition, % at 5.96 µM; 340,000 tested, 0.5% active; AID 504803, 2011; recombinant HTRA1, FP-rhodamine activity-based probe; in the data active = inhibition above about 36%;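 also: 0% = enzyme with DMSO and 100% = wells lacking enzyme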
SIAE primary = human SIAE inhibitors, primary screen, biochemical, fluorescence polarization, FP-Rh probe, 1536-well HTS; SIAE FP-Rh probe binding; AID 1053197, 2014; 370,000 tested, 0.69% active; inhibition, % at 9.66 µM;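 active = inhibition above a cutoff: mean of compounds within the control limits plus 3 SD of those, cut at about 17% in these data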;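 also: 0% = plate median of compound wells and 100% = probe without SIAE protein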
Target sequence (Q9HAT2 whole entry, looked up): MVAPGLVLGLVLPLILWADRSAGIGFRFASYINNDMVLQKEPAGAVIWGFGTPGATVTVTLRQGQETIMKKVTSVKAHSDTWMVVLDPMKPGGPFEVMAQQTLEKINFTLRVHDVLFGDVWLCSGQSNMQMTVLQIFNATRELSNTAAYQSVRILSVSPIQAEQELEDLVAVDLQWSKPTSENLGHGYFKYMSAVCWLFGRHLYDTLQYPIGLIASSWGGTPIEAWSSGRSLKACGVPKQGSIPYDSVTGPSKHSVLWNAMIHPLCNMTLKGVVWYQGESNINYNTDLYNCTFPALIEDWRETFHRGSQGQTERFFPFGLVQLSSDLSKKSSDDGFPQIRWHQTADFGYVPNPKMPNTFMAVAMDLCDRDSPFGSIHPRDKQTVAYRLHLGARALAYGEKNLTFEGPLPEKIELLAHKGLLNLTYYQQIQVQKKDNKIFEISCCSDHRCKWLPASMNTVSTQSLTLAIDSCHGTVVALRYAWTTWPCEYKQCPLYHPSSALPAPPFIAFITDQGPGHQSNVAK
mABHD4 FP = ABHD4 inhibitors, primary screen, biochemical, fluorescence polarization, mouse; (Lyso)-N-acylphosphatidylethanolamine lipase (Mus musculus), Q8VD66; purified mABHD4, FP-Rh probe fluorescence polarization; inhibition, % at 8.92 µM; 370,000 tested, 0.54% active; AID 720543, 2013;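 active = inhibition exceeding the mean over every tested compound plus 3 SD, cut at about 30% in these data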;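 also: 0% = plate median of compound wells and 100% = S159A mutant with DMSO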
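Test system: mouse ABHD4 enzyme, wild type. Reagent: FP-Rh fluorescent activity-based probe, added after compound pre-incubation. Timing: pre-incubation 45 min, probe exposure 60 min, at 25 °C. Technique: FP readout, ex 525 nm / em 598 nm. Benchmarks: high control S159A mutant with DMSO, low control median of compound wells.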
PRMT1 inh = PRMT1 methyltransferase inhibitors, primary screen, biochemical, fluorescence polarization; recombinant PRMT1, activity-based probe fluorescence polarization; Protein arginine N-methyltransferase 1 (Homo sapiens), Q99873; 370,000 tested, 1.3% active; inhibition, % at 2.79 µM;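 active = inhibition above about 21% made by adding two undisclosed values, limit read from the data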
JMJD2C inh = inhibitors of GASC-1 histone demethylase, primary screen, biochemical, fluorescence, DELFIA europium; 330,000 tested, 0.069% active; GST-JMJD2C(1-420) H3K9me3 demethylation; inhibition, % at 2.35 µM; Lysine-specific demethylase 4C (Homo sapiens), Q9H3R0;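 active = more than half of a compound's replicate wells show inhibition beyond 50%, single wells judged on their own value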;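 also: signal counts dimethyl H3K9 product captured on neutravidin plate; 0% = median of DMSO wells and 100% = 0.3 times that DMSO median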
SIAE confirm = human SIAE inhibitors, retest, confirmation, biochemical, fluorescence polarization, FP-Rh probe, triplicate. shares compounds with SIAE primary. SIAE FP-Rh activity-based probe. inhibition, % at 9.66 µM. 2,300 tested, 13% active. AID 1117263, 2014;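 active = mean inhibition of the replicates above the hit cutoff set in the primary screen, cut at about 17% in these data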;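 also: 0% = SIAE with DMSO and probe and 100% = probe without SIAE; inhibitors lower polarization as more probe stays unbound to SIAE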
* marks the source's active call; other numbers are inactive results.

What do the screens show for `CCN(CC)S(=O)(=O)c1cccc(C(=O)NCCc2ccccc2)c1`?
HTRA1 inhibitor: 0.6; SIAE primary: 2.6; mABHD4 FP: -5.5; PRMT1 inh: 0.6; JMJD2C inh: -5.7

Results for C=C1CCCC2OC(CC3=CC4/C(C)=C/CC(C)CC(/C=C(\C)C(O)C5CC(O)C(O)C(CCC(O)/C=C/C(C)=C/CCC6=NCCC(C3)C64C)O5)OC(=O)CC3OC(C(O)C1)C(O)C3O)CC(O)C2O (stereo unspecified) ?
SIAE primary: -4.0; mABHD4 FP: 3.3; PRMT1 inh: -0.5

What do the screens show for `O=C1CCN(Cc2ccc(O)cc2)CCN1[C@H](CO)Cc1ccccc1`?
HTRA1 inhibitor: 0.9; SIAE primary: 17.6*; mABHD4 FP: 5.2; PRMT1 inh: 1.0; JMJD2C inh: 34.7; SIAE confirm: 1.1

How did CCC/C(=N/NC(=O)c1ccccc1Cl)c1ccccc1 do in these assays?
HTRA1 inhibitor: -2.5; SIAE primary: 17.4*; mABHD4 FP: 1.1; PRMT1 inh: -6.7; JMJD2C inh: -12.6; SIAE confirm: 0.0

Results for NS(=O)(=O)c1ccc(CCN2C(=O)CCC2=O)cc1 ?
HTRA1 inhibitor: -0.3; SIAE primary: -1.5; mABHD4 FP: -1.9; PRMT1 inh: -5.6; JMJD2C inh: 15.9

Results for O=C(O)c1ccccc1NN=Cc1ccccc1 ?
HTRA1 inhibitor: 3.1; SIAE primary: 17.7*; mABHD4 FP: 6.0; PRMT1 inh: -0.4; SIAE confirm: 2.3

What do the screens show for `CCOC(=O)c1cnc(SCC(=O)OCC(=O)NC2CCS(=O)(=O)C2)nc1N` (stereo unspecified)?
HTRA1 inhibitor: -2.1; SIAE primary: 18.0*; mABHD4 FP: 6.0; PRMT1 inh: -0.5; JMJD2C inh: -0.6; SIAE confirm: -5.3

Results for Cc1ccc(NC(=S)NNC(=S)Nc2ccc(C)cc2C)cc1 ?
HTRA1 inhibitor: -6.6; SIAE primary: 18.3*; mABHD4 FP: 10.7; PRMT1 inh: 4.8; JMJD2C inh: -10.6; SIAE confirm: 5.2

How did Cc1ccc(C2Nc3cccc4cccc(c34)N2)s1 do in these assays?
HTRA1 inhibitor: 14.0; SIAE primary: 27.2*; mABHD4 FP: 8.2; PRMT1 inh: 6.3; JMJD2C inh: -2.7; SIAE confirm: 12.6

Results for O=C(NCc1ccccn1)C(=O)NCC1OCCN1S(=O)(=O)c1ccc(F)cc1 (stereo unspecified) ?
HTRA1 inhibitor: 3.9; SIAE primary: 19.4*; mABHD4 FP: 0.1; PRMT1 inh: -4.2; JMJD2C inh: 1.4; SIAE confirm: 4.5

How did CCn1cnc2c(oc3ccccc32)c1=O do in these assays?
HTRA1 inhibitor: -7.7; SIAE primary: 20.1*; mABHD4 FP: -3.5; PRMT1 inh: -4.1; JMJD2C inh: 10.9; SIAE confirm: 1.3

What do the screens show for `O=C(Nc1nnc(C(F)(F)F)s1)c1c(F)cccc1F`?
HTRA1 inhibitor: -1.2; SIAE primary: 32.3*; mABHD4 FP: 3.8; PRMT1 inh: 0.1; JMJD2C inh: -9.8; SIAE confirm: -3.5

Results for Cc1ccc(NC(=O)NNC(=O)CCn2nc(C)c([N+](=O)[O-])c2C)cc1C ?
SIAE primary: -11.4; mABHD4 FP: -3.1; PRMT1 inh: -2.3

What do the screens show for `O=C(Cc1ccccc1)Nc1nnc(-c2cccnc2)s1`?
SIAE primary: -2.6; mABHD4 FP: 2.3; PRMT1 inh: -5.2

Results for Oc1ccccc1-c1nc2c3ccccc3c3ccccc3c2[nH]1 ?
HTRA1 inhibitor: -21.2; SIAE primary: 26.6*; mABHD4 FP: -19.2; PRMT1 inh: -0.9; JMJD2C inh: -3.7; SIAE confirm: -2.3

What do the screens show for `CCCCn1c(N)c(N(CCC(C)C)C(=O)C2=COCCO2)c(=O)[nH]c1=O`?
HTRA1 inhibitor: 3.7; SIAE primary: 6.5; mABHD4 FP: -8.1; PRMT1 inh: 5.3; JMJD2C inh: -4.4

Results for CC1(C)CC(=O)C(C=NCC(N)=O)=C(O)C1 ?
HTRA1 inhibitor: 0.4; SIAE primary: 17.7*; mABHD4 FP: -3.0; PRMT1 inh: -2.5; JMJD2C inh: -2.8; SIAE confirm: -1.1

How did CC1(c2nnnn2-c2ccc3ccccc3c2)CSCC(=O)N1C1CC1 (stereo unspecified) do in these assays?
SIAE primary: 1.6; mABHD4 FP: 3.4; PRMT1 inh: -0.8

How did COC(=O)c1ccccc1S(=O)(=O)NC(=O)[C@H]1O[C@@H](n2ccc(=O)[nH]c2=O)[C@H](O)[C@@H]1O do in these assays?
SIAE primary: 73.9*; mABHD4 FP: -5.1; PRMT1 inh: -0.7; SIAE confirm: 73.3*

Results for Cc1ccn2c(NC3CCCC3)c(-c3ccncc3)nc2c1 ?
HTRA1 inhibitor: 3.3; SIAE primary: 17.8*; mABHD4 FP: -4.4; PRMT1 inh: -3.1; JMJD2C inh: -6.7; SIAE confirm: -0.6

How did Oc1c(CN2CCOCC2)cc(COCc2ccccc2)c2cccnc12 do in these assays?
HTRA1 inhibitor: 27.9; SIAE primary: 1.7; mABHD4 FP: 14.7; PRMT1 inh: -2.4; JMJD2C inh: -18.8

Results for Nc1ccc(-c2n[nH]c(=O)c3ccccc23)cc1N ?
HTRA1 inhibitor: -23.0; SIAE primary: 19.1*; mABHD4 FP: -2.3; PRMT1 inh: 3.8; JMJD2C inh: 14.1; SIAE confirm: 7.3

How did O=C(O)CNC(=O)C1COc2ccccc2O1 (stereo unspecified) do in these assays?
HTRA1 inhibitor: 7.7; SIAE primary: 16.9; mABHD4 FP: 1.8; PRMT1 inh: -1.8; JMJD2C inh: -5.4

How did O=C1C(NC(=O)N2c3ccccc3C=Cc3ccccc32)CCCCN1Cc1ccc(Cl)cc1 (stereo unspecified) do in these assays?
SIAE primary: -4.1; mABHD4 FP: -18.9; PRMT1 inh: 4.7

What do the screens show for `S=c1[nH]c(-c2ccccc2)cn1/N=C/c1ccccc1Br`?
HTRA1 inhibitor: -1.4; SIAE primary: -6.4; mABHD4 FP: 4.8; PRMT1 inh: 11.4; JMJD2C inh: -11.8

What do the screens show for `O=C(NCc1ccco1)c1cccc(Nc2nc3ccc(Br)cc3[nH]2)c1`?
HTRA1 inhibitor: 5.9; SIAE primary: 41.0*; mABHD4 FP: 7.2; PRMT1 inh: -2.4; JMJD2C inh: 1.3; SIAE confirm: 11.3

How did COC(=O)[C@]12C[C@H](CC(=O)N3CCN(C(=O)c4ccco4)CC3)C(=O)N(Cc3cccc4ccccc34)C1=C[C@H](COCc1ccccc1)O[C@@H]2C do in these assays?
SIAE primary: 1.7; mABHD4 FP: -2.8; PRMT1 inh: 3.6

How did COc1ccc(C(=O)O[C@@H]2CCC[C@@]3(C(=O)N(Cc4ccccc4)c4ccccc43)[C@H]2NC(=O)CCc2ccccc2)cc1OC do in these assays?
SIAE primary: -11.5; mABHD4 FP: -12.6; PRMT1 inh: -3.5
